Test results as given in ChEMBL document CHEMBL4665841, “Rapid Solid-Phase Construction of Serine Hydrolase Probes Results in Selective Activity-Based Probes for Acyl Protein Thioesterases-1/2” (J Med Chem, 2020).
The source made the active and inactive calls. No cut-off for these calls is given here.

Key:
[1] = target: Acyl-protein thioesterase 1/2 (Homo sapiens) (UniProt O75608+O95372); assay: Inhibition of FP-Rh binding to APT-1/2 in human A-431 cells at 1 uM preincubated for 2 hrs followed by compound washout and subsequent FP-Rh addition and measured after 1 hr by SDS-PAGE analysis
[2] = target: T1, Acyl-protein thioesterase 1/2 (Mus musculus) (UniProt P97823+Q9WTL7); assay: Inhibition of APT-1/2 in mouse brain cytosolic fraction at 0.1 to 1 uM preincubated for 1 hr followed by TAMRA-alkyne addition and measured after 1 hr by SDS-PAGE analysis based click chemistry labelling method; assay type: tissue-based; settings: dose microM 0.1-1, time 2.0 hrs
Summary of the method: (§1)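 Mouse brain cytosolic or membrane fraction (1 mg/mL; membrane pellet from 100,000 g spin, in 20 mM HEPES, 2 mM DTT, pH 7.2) incubated 1 h with probe added from 100x DMSO stock. CuAAC click with TAMRA-alkyne, THPTA, sodium ascorbate and CuSO4 for 1 h at room temperature; boiled in sample buffer, 12% SDS-PAGE, in-gel fluorescence.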

Mus musculus = species: Mus musculus; assay: Selectivity ratio of apparent IC50 for inhibition of FP-Rh binding to ABHD6 in mouse brain cytosolic fraction to apparent IC50 for inhibition of FP-Rh binding to APT-1/2 in mouse brain membrane fraction; assay type: cell membranes
Summary of the method: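 Ratio of apparent IC50 values from competitive ABPP in mouse brain fractions (1 mg/mL). Each IC50 came from a 1 h inhibitor preincubation over six 1:3-diluted concentrations, then 1 h FP-rhodamine. 12% SDS-PAGE and in-gel fluorescence; band intensity normalized to uninhibited control, then fitted to a dose-response curve.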

[3] = target: T1, Acyl-protein thioesterase 1/2 (Mus musculus); assay: Inhibition of APT-1/2 in mouse brain cytosolic fraction at 1 uM preincubated for 1 hr followed by TAMRA-Lys(biotin)-NH-propyne addition and measured after 1 hr click chemistry labelling based Western blot analysis; assay type: tissue-based; settings: time 2.0 hrs
Summary of the method: (§2)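 Cytosolic or membrane mouse brain fraction (1 mg/mL) treated 1 h with 1 μM probe (100x DMSO stock) or DMSO. Click with TAMRA-Lys(biotin)-NHpropyne tag, THPTA, CuSO4, ascorbate, 1 h RT. Two cold-acetone precipitations, redissolved in PBS/2% SDS, diluted to 0.4% SDS, streptavidin pull-down 1 h at 25 °C. Gel fluorescence scanned, then blotted with anti-APT-1 or anti-APT-2 (0.5 μg/mL) overnight, HRP anti-rabbit, chemiluminescence.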

[4] = target: T1, Acyl-protein thioesterase 1/2 (Mus musculus); assay: Inhibition of APT-1/2 in mouse brain membrane fraction at 0.1 to 1 uM preincubated for 1 hr followed by TAMRA-alkyne addition and measured after 1 hr by SDS-PAGE analysis based click chemistry labelling method; assay type: cell membranes; settings: dose microM 0.1-1, time 2.0 hrs
Summary of the method: as §1

[5] = target: Acyl-protein thioesterase 1/2 (Mus musculus, UniProt P97823+Q9WTL7); assay: (§3) Inhibition of FP-Rh binding to APT-1/2 in mouse brain cytosolic fraction preincubated for 1 hr followed by FP-Rh addition and measured after 1 hr by SDS-PAGE analysis; assay type: tissue-based
Summary of the method: (§4)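 Apparent IC50 by competitive ABPP. Mouse brain cytosolic or membrane fraction (1 mg/mL) preincubated 1 h at RT with six inhibitor concentrations (1:3 serial dilution from top 30 μM or 370 nM; 100x DMSO stock), then FP-rhodamine 1 h. 12% SDS-PAGE, fluorescence at 532/568 nm. Band intensities normalized to uninhibited FP-Rh control (100%); IC50 fitted from dose-response curve.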

[6] = target: T1, Acyl-protein thioesterase 1/2 (Mus musculus); assay: Inhibition of FP-Rh binding to APT-1/2 in mouse brain membrane fraction preincubated for 1 hr followed by FP-Rh addition and measured after 1 hr by SDS-PAGE analysis; assay type: cell membranes; settings: time 2.0 hrs
Summary of the method: as §4

[7] = target: T2, Monoacylglycerol lipase ABHD6 (Mus musculus, UniProt Q8R2Y0); assay: Inhibition of FP-Rh binding to ABHD6 in mouse brain cytosolic fraction preincubated for 1 hr followed by FP-Rh addition and measured after 1 hr by SDS-PAGE analysis; assay type: tissue-based
T2 sequence (Q8R2Y0 whole entry): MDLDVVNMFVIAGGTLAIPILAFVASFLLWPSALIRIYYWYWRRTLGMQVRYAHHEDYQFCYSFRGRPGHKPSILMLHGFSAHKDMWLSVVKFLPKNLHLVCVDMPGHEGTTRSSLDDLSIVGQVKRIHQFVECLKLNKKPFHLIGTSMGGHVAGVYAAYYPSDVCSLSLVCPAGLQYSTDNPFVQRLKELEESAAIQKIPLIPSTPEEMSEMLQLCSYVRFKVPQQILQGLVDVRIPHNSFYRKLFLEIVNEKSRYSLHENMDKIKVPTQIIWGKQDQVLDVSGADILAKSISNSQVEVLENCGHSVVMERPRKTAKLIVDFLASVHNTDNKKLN
Summary of the method: as §4

[8] = target: T1, Acyl-protein thioesterase 1/2 (Mus musculus); assay: Inhibition of APT-1/2 in mouse brain membrane fraction at 1 uM preincubated for 1 hr followed by TAMRA-Lys(biotin)-NH-propyne addition and measured after 1 hr click chemistry labelling based Western blot analysis; assay type: cell membranes; settings: time 2.0 hrs
Summary of the method: as §2

[9] = target: T1, Acyl-protein thioesterase 1/2 (Mus musculus); assay: as §3; assay type: tissue-based; settings: time 2.0 hrs
Summary of the method: as §4

T1 sequence (P97823 whole entry, looked up): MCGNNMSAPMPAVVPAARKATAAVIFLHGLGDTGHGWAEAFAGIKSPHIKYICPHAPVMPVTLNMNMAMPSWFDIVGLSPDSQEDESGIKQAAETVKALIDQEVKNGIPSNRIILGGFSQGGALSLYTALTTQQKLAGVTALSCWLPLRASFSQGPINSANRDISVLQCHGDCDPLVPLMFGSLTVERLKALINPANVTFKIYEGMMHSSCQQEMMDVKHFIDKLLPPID
T1 sequence (Q9WTL7 whole entry, looked up): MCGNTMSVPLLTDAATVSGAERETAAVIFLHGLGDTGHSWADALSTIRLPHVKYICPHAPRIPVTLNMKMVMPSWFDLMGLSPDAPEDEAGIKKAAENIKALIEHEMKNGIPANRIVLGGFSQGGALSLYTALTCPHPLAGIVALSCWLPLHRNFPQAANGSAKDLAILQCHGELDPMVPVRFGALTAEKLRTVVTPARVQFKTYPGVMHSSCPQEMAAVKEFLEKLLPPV
Acyl-protein thioesterase 1/2 (Homo sapiens), sequence (O75608 whole entry, looked up): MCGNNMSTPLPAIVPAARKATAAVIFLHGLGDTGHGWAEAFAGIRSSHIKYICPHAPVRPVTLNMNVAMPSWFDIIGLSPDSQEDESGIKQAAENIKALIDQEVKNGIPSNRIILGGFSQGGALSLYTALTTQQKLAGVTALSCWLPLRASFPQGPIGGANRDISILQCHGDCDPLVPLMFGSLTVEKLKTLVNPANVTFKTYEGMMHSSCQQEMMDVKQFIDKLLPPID
Acyl-protein thioesterase 1/2 (Homo sapiens), sequence (O95372 whole entry, looked up): as the sequence (Q9WTL7 whole entry, looked up) above, with N154A, T193S counted along it

[N-]=[N+]=NCCCC[C@H](NC(=O)CCCCCNC(=O)c1ccc(CN2CCN(C(=O)n3ccnn3)CC2)cc1)C(N)=O
inhibition [1]: Active
inhibition [2]: Active
Ratio IC50 (Mus musculus): 250
inhibition [3]: Active
inhibition [4]: Active
IC50(app) [5]: 0.0279 µM
inhibition [6]: Active
IC50 [7]: 7.4 µM
inhibition [8]: Active

[N-]=[N+]=NCCCC[C@H](NC(=O)CCCCCNC(=O)CN(Cc1ccccc1)C(=O)C1CCN(C(=O)n2ccnn2)CC1)C(N)=O
inhibition [1]: Active
inhibition [2]: Active
Ratio IC50 (Mus musculus): > 2500
inhibition [3]: Active
inhibition [4]: Active
IC50(app) [5]: 0.0118 µM
inhibition [6]: Active
IC50 [7]: > 30 µM
inhibition [8]: Active

[N-]=[N+]=NCCCC[C@H](NC(=O)CCCCCNC(=O)c1ccc(CN2CCN(C(=O)ON3C(=O)CCC3=O)CC2)cc1)C(N)=O
inhibition [9]: Active
inhibition [6]: Active

[N-]=[N+]=NCCCC[C@H](NC(=O)CCCCCNC(=O)CN(Cc1ccccc1)C(=O)C1CCN(C(=O)ON2C(=O)CCC2=O)CC1)C(N)=O
inhibition [9]: Active
inhibition [6]: Active

[N-]=[N+]=NCCCC[C@H](NC(=O)CCCCCNC(=O)[C@H](Cc1ccccc1)NC(=O)C1CCN(C(=O)n2ccnn2)CC1)C(N)=O
Ratio IC50 (Mus musculus): > 65
IC50(app) [5]: 0.46 µM
inhibition [6]: Active
IC50 [7]: > 30 µM
